Results on one compound are retold here after ChEMBL document CHEMBL2062472, “N-(2-oxo-3-oxetanyl)carbamic acid esters as N-acylethanolamine acid amidase inhibitors: synthesis and structure-activity and structure-property relationships” (J Med Chem, 2012).

Structures are written as SMILES.

Data set [1] is described as follows: Apparent half life of the compound in 50% v/v human plasma by HPLC analysis. Format: ADME, cell-free. The note with it: 50% v/v plasma, read-out: t1/2(app). The essentials:
(§1)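 Rat or human plasma at 50% (v/v) was preincubated with BNPP, eserine, PMSF, EDTA or vehicle, then compound was added and kept at 37 °C. Aliquots taken at regular time points were quenched with 2 volumes of CH3CN, centrifuged, and analysed by RP-HPLC. Apparent t1/2 came from log[compound]-vs-time regression.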

A short description of data set [2]: Apparent Half life of the compound in 0.01 M phosphate buffer at pH 5 in presence of 3 mM DTT. The note with it: read-out: t1/2(app).
The target in the next data set is Albumin (Bos taurus, UniProt P02769). In words: Apparent half life of the compound in bovine serum albumin in phosphate-buffered saline at pH 7.4. The note with it: cattle, read-out: t1/2(app). Format: ADME. The essentials: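 Compound incubated at 5–100 μM final (1% DMSO) at 37 °C in 20 mg/mL bovine serum albumin in PBS pH 7.4. Aliquots were quenched with 2 volumes of CH3CN, centrifuged, and analysed by RP-HPLC. Apparent t1/2 came from pseudo-first-order regression of log[compound] vs time.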
Sequence of Albumin (P02769 whole entry): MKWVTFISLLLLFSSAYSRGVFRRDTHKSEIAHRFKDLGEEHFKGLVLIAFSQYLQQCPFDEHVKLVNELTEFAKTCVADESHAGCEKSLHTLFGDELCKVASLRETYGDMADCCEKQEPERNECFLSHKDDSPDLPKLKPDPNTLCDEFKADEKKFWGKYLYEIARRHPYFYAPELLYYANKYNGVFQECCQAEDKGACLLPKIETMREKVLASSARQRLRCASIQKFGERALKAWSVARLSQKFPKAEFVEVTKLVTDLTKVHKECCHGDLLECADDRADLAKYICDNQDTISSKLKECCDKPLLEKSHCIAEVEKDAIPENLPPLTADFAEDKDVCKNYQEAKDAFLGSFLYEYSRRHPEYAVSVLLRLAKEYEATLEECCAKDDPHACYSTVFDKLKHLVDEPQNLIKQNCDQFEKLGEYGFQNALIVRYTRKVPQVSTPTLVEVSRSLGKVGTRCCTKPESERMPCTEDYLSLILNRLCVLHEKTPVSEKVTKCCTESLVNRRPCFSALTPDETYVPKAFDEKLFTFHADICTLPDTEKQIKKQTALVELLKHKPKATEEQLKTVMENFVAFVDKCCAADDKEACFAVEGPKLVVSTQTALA

Data set [3] can be described thus: Apparent half life of the compound in rat plasma by HPLC analysis. In kind it is ADME, cell-free. The note with it: read-out: t1/2(app) (converted). The essentials: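 Pooled heparinized plasma from male Wistar rats was diluted to 80% (v/v) with PBS pH 7.4. Compound was added at 5–100 μM final (1% DMSO) and incubated at 37 °C with shaking. Aliquots were quenched with 2 volumes of CH3CN, centrifuged, and analysed by RP-HPLC. t1/2 came from log[compound]-vs-time regression, as mean ± SD of three experiments.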

Data set [4] is described as follows: Apparent half life of the compound in 50% v/v human plasma by HPLC analysis in presence of eserine. Format: ADME, cell-free. To be noted: 50% v/v plasma, with eserine, read-out: t1/2(app). The essentials: as §1
Data set [5] is described as follows: Apparent half life of the compound in 50% v/v rat plasma by HPLC analysis in presence of PMSF. Format: ADME, cell-free. The note with it: 50% v/v plasma, with PMSF, read-out: t1/2(app). The essentials:
as §1

Data set [6] is described as follows: Apparent half life of the compound in 50% v/v rat plasma by HPLC analysis. Format: ADME, cell-free. The note with it: 50% v/v plasma, read-out: t1/2(app). The essentials: as §1
Data set [7] is described as follows: Apparent half life of the compound in 50% v/v human plasma by HPLC analysis in presence of EDTA. Format: ADME, cell-free. The note with it: 50% v/v plasma, with EDTA, read-out: t1/2(app). The essentials: as §1
A short description of data set [8]: Apparent half life of the compound in 50% v/v rat plasma by HPLC analysis in presence of eserine. In kind it is ADME, cell-free. The note with it: 50% v/v plasma, with eserine, read-out: t1/2(app). The essentials: as §1
Data set [9] in a line: Apparent Half life of the compound in 0.01 M phosphate-buffered saline at pH 7.4. In kind it is physicochemical. To be noted: read-out: t1/2(app). The essentials: (§2)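 Compound (from DMSO stock; 1% DMSO final) incubated at 1–100 μM final at 37 °C with shaking, ionic strength 0.15 M, in 0.01 M PBS pH 7.4 or 0.01 M phosphate buffer pH 5.0. Aliquots taken over time were analysed by RP-HPLC. Apparent t1/2 came from pseudo-first-order rate constants (linear regression of log[compound] vs time), reported as mean ± SD of three experiments.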

Data set [10] concerns the target T1, N-acylethanolamine-hydrolyzing acid amidase (Rattus norvegicus, UniProt Q5KTC7).
T1 sequence (Q5KTC7 whole entry): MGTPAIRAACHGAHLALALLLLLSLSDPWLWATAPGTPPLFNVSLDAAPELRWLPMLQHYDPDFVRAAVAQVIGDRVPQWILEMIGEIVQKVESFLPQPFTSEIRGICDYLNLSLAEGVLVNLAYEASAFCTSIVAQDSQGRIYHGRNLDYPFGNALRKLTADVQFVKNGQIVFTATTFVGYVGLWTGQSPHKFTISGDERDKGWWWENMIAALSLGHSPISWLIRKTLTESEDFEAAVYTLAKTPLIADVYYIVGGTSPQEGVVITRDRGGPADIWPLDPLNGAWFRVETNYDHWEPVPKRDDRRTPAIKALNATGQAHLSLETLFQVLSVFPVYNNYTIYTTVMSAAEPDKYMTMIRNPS
Put plainly: Inhibition of rat recombinant NAAA expressed in HEK293 cells using heptadecenoylethanolamide as substrate after 30 mins by LC/MS analysis. In kind it is cell-based. The essentials: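 Recombinant rat NAAA incubated 30 min at 37 °C in 50 mM sodium hydrogen phosphate buffer pH 5.0 containing 0.1% Triton X-100, 3 mM DTT and heptadecenoylethanolamide substrate (50 mM as printed). The reaction was stopped with cold methanol containing 1 nmol heptadecanoic acid. Product was measured by LC/MS with negative ESI, selected ion monitoring at m/z 267.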

Data set [11] is described as follows: Apparent Half life of the compound in 0.01 M phosphate buffer at pH 5. In kind it is physicochemical. To be noted: read-out: t1/2(app). The essentials: as §2
Data set [12] in a line: Apparent half life of the compound in 50% v/v human plasma by HPLC analysis in presence of BNPP. Format: ADME, cell-free. To be noted: 50% v/v plasma, with BNPP, read-out: t1/2(app). The essentials:
as §1

A short description of data set [13]: Apparent half life of the compound in 50% v/v rat plasma by HPLC analysis in presence of EDTA. Format: ADME, cell-free. The note with it: 50% v/v plasma, with EDTA, read-out: t1/2(app). The essentials:
as §1

A short description of data set [14]: Apparent half life of the compound in 50% v/v human plasma by HPLC analysis in presence of PMSF. Format: ADME, cell-free. The note with it: 50% v/v plasma, with PMSF, read-out: t1/2(app). The essentials: as §1
Data set [15] in a line: Apparent half life of the compound in 50% v/v rat plasma by HPLC analysis in presence of BNPP. To be noted: 50% v/v plasma, with BNPP, read-out: t1/2(app). Format: ADME, cell-free. The essentials:
as §1

As a reminder, the IC50 is the concentration that inhibits the measured activity by half. Regarding `C[C@@H]1OC(=O)[C@@H]1NC(=O)OC(C)(C)C`, the half-life in data set [1] is 2.99 min; in data set [2], 147 min; on Albumin, 129 min; in [3] it was 0.183 min; in [4], 13.8 min; in data set [5], 7.13 min. For the same compound, the half-life in [6] came to 0.53 min; in data set [7] it was 32 min; in data set [8], 4.19 min; in data set [9], 122 min; in data set [11] it was 241 min; in data set [12] it was 4.7 min. The half-life in [13] came out at 0.34 min; in [14], 11.5 min; in data set [15], 3.29 min. In addition, the IC50 in data set [10] was 220 nM.
